In ChEMBL document CHEMBL1152244, “Proteochemometrics analysis of substrate interactions with dengue virus NS3 proteases” (Bioorg Med Chem, 2008) one finds Km and kcat data, which are given here for 18 molecules.

In one assay the test system is dengue virus type 3. The assay is described as follows: Activity of dengue virus 3 recombinant NS3 protease expressed in Escherichia coli C41(DE3) by fluorogenic assay. Put shortly: (§1)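 NS2B(H)-NS3pro from inclusion bodies, Ni-chelate and gel filtration purified under 8 M urea, refolded by dialysis. Internally quenched Abz–RRRR-XXXX–nY–NH2 peptides, 1–100 µM (12 points), enzyme 150–200 nM, 50 mM Tris–HCl pH 9.0, 20% glycerol, 37 °C. Cleavage read as fluorescence, ex 320/em 420 nm. Initial rates fitted to give Km and kcat, averaged over ≥3 independent measurements.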

Another assay concerns dengue virus type 2. The assay is described as follows: Activity of dengue virus 2 recombinant NS3 protease expressed in Escherichia coli C41(DE3) by fluorogenic assay. Put shortly:
as §1

The test system of another assay is dengue virus type 4. The assay is described as follows: Activity of dengue virus 4 recombinant NS3 protease expressed in Escherichia coli C41(DE3) by fluorogenic assay. Put shortly: as §1
Another assay concerns dengue virus type 1. The assay can be described thus: Activity of dengue virus 1 recombinant NS3 protease expressed in Escherichia coli C41(DE3) by fluorogenic assay. Put shortly: as §1

In general, Km refers to the substrate concentration at which the rate is half of its maximum. Broadly, the kcat is the number of substrate molecules converted per active site and unit of time at saturation.

Non-standard residues stand in square brackets, D forms with d. Residues, ends and D or L forms follow the SMILES beside them. Tyr(3-NO2) = N[C@@H](Cc1ccc(O)c([N+](=O)[O-])c1)C(=O)O; 2Abz = Nc1ccccc1C(=O)O

In the case of `NC(=O)[C@H](Cc1ccc(O)c([N+](=O)[O-])c1)NC(=O)[C@H](Cc1cnc[nH]1)NC(=O)[C@H](CS)NC(=O)CNC(=O)[C@H](CC(=O)O)NC(=O)c1ccccc1N` (H-[2Abz]DGCH[Tyr(3-NO2)]-NH2), the Km turned out to be 20.8 µM with dengue virus type 3, 7.02 µM in the assay with dengue virus type 2, 9.05 µM with dengue virus type 4 and 22.9 µM in the assay on dengue virus type 1. Also, the kcat was determined as 0.17 min⁻¹ in the assay with dengue virus type 3, 0.09 min⁻¹ in the assay on dengue virus type 2, 0.47 min⁻¹ with dengue virus type 4 and 0.77 min⁻¹ with dengue virus type 1.
As for `C[C@H](NC(=O)[C@H](CC(N)=O)NC(=O)c1ccccc1N)C(=O)N[C@@H](CS)C(=O)N[C@@H](CS)C(=O)N[C@@H](Cc1ccc(O)c([N+](=O)[O-])c1)C(N)=O` (H-[2Abz]NACC[Tyr(3-NO2)]-NH2), the Km in the assay with dengue virus type 3 is 13 µM; in the assay with dengue virus type 2 it was 3.21 µM; in the assay on dengue virus type 4, 3.03 µM; in the assay on dengue virus type 1, 8.81 µM. For the same molecule, the kcat with dengue virus type 3 was 0.61 min⁻¹; in the assay on dengue virus type 2 it was 0.28 min⁻¹; in the assay with dengue virus type 4 it was 2.23 min⁻¹; with dengue virus type 1, 0.83 min⁻¹.
In the case of `C[C@@H](O)[C@H](NC(=O)CNC(=O)CNC(=O)c1ccccc1N)C(=O)N[C@@H](CC(=O)O)C(=O)N[C@@H](Cc1ccc(O)c([N+](=O)[O-])c1)C(N)=O` (H-[2Abz]GGTD[Tyr(3-NO2)]-NH2), the Km in the assay with dengue virus type 3 turned out to be 18.6 µM; in the assay with dengue virus type 2 it was 12.9 µM; in the assay on dengue virus type 4, 12.2 µM; in the assay with dengue virus type 1, 49.7 µM. The kcat was 1.48 min⁻¹ in the assay with dengue virus type 3, 0.43 min⁻¹ in the assay on dengue virus type 2, 3.51 min⁻¹ in the assay with dengue virus type 4 and 4.29 min⁻¹ in the assay on dengue virus type 1.
With `NC(=O)[C@H](Cc1ccc(O)c([N+](=O)[O-])c1)NC(=O)[C@H](CC(=O)O)NC(=O)[C@H](CS)NC(=O)[C@H](Cc1cnc[nH]1)NC(=O)[C@H](CO)NC(=O)c1ccccc1N` (H-[2Abz]SHCD[Tyr(3-NO2)]-NH2), the Km in the assay with dengue virus type 3 was 11.3 µM; in the assay with dengue virus type 2 it was 11.4 µM; in the assay on dengue virus type 4, 9.77 µM; in the assay on dengue virus type 1, 26.3 µM. For the same molecule, the kcat was 1.71 min⁻¹ in the assay on dengue virus type 3, 0.74 min⁻¹ with dengue virus type 2, 4.7 min⁻¹ with dengue virus type 4 and 4.11 min⁻¹ in the assay on dengue virus type 1.
Take `NC(=O)C[C@H](NC(=O)c1ccccc1N)C(=O)N1CCC[C@H]1C(=O)N[C@@H](CO)C(=O)N[C@@H](Cc1cnc[nH]1)C(=O)N[C@@H](Cc1ccc(O)c([N+](=O)[O-])c1)C(N)=O` (H-[2Abz]NPSH[Tyr(3-NO2)]-NH2): the Michaelis constant (Km) with dengue virus type 3 amounted to 26.9 µM; in the assay on dengue virus type 2, 5.18 µM; with dengue virus type 4, 21.5 µM; in the assay on dengue virus type 1 it was 13.4 µM. Moreover, the kcat with dengue virus type 3 turned out to be 0.11 min⁻¹; with dengue virus type 2 it was 0.08 min⁻¹; with dengue virus type 4, 1.35 min⁻¹; with dengue virus type 1, 0.37 min⁻¹.
For the molecule `C[C@H](NC(=O)[C@H](CO)NC(=O)c1ccccc1N)C(=O)NCC(=O)N[C@@H](Cc1ccc(O)c([N+](=O)[O-])c1)C(N)=O` (H-[2Abz]SAG[Tyr(3-NO2)]-NH2), the Michaelis-Menten constant (Km) was 20.9 µM in the assay with dengue virus type 3, 3.61 µM in the assay with dengue virus type 2, 15.2 µM with dengue virus type 4 and 28.4 µM with dengue virus type 1. Also, the kcat with dengue virus type 3 turned out to be 4.11 min⁻¹; in the assay with dengue virus type 2, 2.54 min⁻¹; in the assay with dengue virus type 4, 27.7 min⁻¹; in the assay with dengue virus type 1, 16.9 min⁻¹.
For the molecule `C[C@@H](O)[C@H](NC(=O)[C@H](CO)NC(=O)c1ccccc1N)C(=O)N1CCC[C@H]1C(=O)N[C@@H](Cc1cnc[nH]1)C(=O)N[C@@H](Cc1ccc(O)c([N+](=O)[O-])c1)C(N)=O` (H-[2Abz]STPH[Tyr(3-NO2)]-NH2), the Km was 42.2 µM with dengue virus type 3, 17.2 µM in the assay on dengue virus type 2, 14.8 µM in the assay on dengue virus type 4 and 18.1 µM in the assay on dengue virus type 1. Also, the kcat in the assay on dengue virus type 3 came out at 0.87 min⁻¹; with dengue virus type 2, 0.94 min⁻¹; in the assay on dengue virus type 4 it was 4.68 min⁻¹; in the assay on dengue virus type 1 it was 1.88 min⁻¹.
For the molecule `CSCC[C@H](NC(=O)CNC(=O)[C@H](C)NC(=O)[C@H](CO)NC(=O)c1ccccc1N)C(=O)N[C@@H](Cc1ccc(O)c([N+](=O)[O-])c1)C(N)=O` (H-[2Abz]SAGM[Tyr(3-NO2)]-NH2), the Km in the assay on dengue virus type 3 was determined as 24.9 µM; with dengue virus type 2, 3.44 µM; with dengue virus type 4, 22.7 µM; with dengue virus type 1, 25.5 µM. Moreover, the kcat in the assay on dengue virus type 3 stood at 3.34 min⁻¹; with dengue virus type 2, 1.86 min⁻¹; in the assay with dengue virus type 4, 16.9 min⁻¹; with dengue virus type 1, 9.98 min⁻¹.
Take `CC(C)[C@H](NC(=O)[C@@H](NC(=O)CNC(=O)c1ccccc1N)[C@@H](C)O)C(=O)N[C@@H](CC(N)=O)C(=O)N[C@@H](Cc1ccc(O)c([N+](=O)[O-])c1)C(N)=O` (H-[2Abz]GTVN[Tyr(3-NO2)]-NH2): the Km turned out to be 12.6 µM in the assay on dengue virus type 3, 6.5 µM in the assay with dengue virus type 2, 11.8 µM in the assay on dengue virus type 4 and 10.5 µM in the assay with dengue virus type 1. Moreover, the kcat came out at 0.58 min⁻¹ in the assay with dengue virus type 3, 0.33 min⁻¹ in the assay with dengue virus type 2, 4.41 min⁻¹ with dengue virus type 4 and 1.16 min⁻¹ in the assay with dengue virus type 1.
Consider `C[C@@H](O)[C@H](NC(=O)[C@H](Cc1c[nH]c2ccccc12)NC(=O)[C@H](CC(N)=O)NC(=O)c1ccccc1N)C(=O)N[C@@H](CC(N)=O)C(=O)N[C@@H](Cc1ccc(O)c([N+](=O)[O-])c1)C(N)=O` (H-[2Abz]NWTN[Tyr(3-NO2)]-NH2), for which the Km in the assay with dengue virus type 3 turned out to be 9.37 µM; in the assay on dengue virus type 2, 6.02 µM; in the assay with dengue virus type 4, 10.4 µM; in the assay with dengue virus type 1, 13.7 µM. For the same molecule, the kcat in the assay with dengue virus type 3 is 0.39 min⁻¹; in the assay on dengue virus type 2, 0.3 min⁻¹; in the assay on dengue virus type 4, 2.27 min⁻¹; with dengue virus type 1, 0.87 min⁻¹.
As for `CSCC[C@H](NC(=O)CNC(=O)[C@H](C)NC(=O)[C@H](C)NC(=O)c1ccccc1N)C(=O)N[C@@H](Cc1ccc(O)c([N+](=O)[O-])c1)C(N)=O` (H-[2Abz]AAGM[Tyr(3-NO2)]-NH2), the Km in the assay with dengue virus type 3 came to 12.1 µM; in the assay on dengue virus type 2, 2.46 µM; in the assay with dengue virus type 4, 8.22 µM; in the assay on dengue virus type 1 it was 17.9 µM. Also, the kcat with dengue virus type 3 turned out to be 0.72 min⁻¹; in the assay with dengue virus type 2, 0.55 min⁻¹; in the assay with dengue virus type 4, 5.11 min⁻¹; in the assay with dengue virus type 1, 4.91 min⁻¹.
In the case of `NC(=O)[C@H](Cc1ccc(O)c([N+](=O)[O-])c1)NC(=O)[C@@H]1CCCN1C(=O)[C@@H]1CCCN1C(=O)CNC(=O)c1ccccc1N` (H-[2Abz]GPP[Tyr(3-NO2)]-NH2), the Michaelis-Menten constant (Km) with dengue virus type 3 worked out at 18.7 µM; in the assay with dengue virus type 2, 5.15 µM; with dengue virus type 4, 8.15 µM; in the assay with dengue virus type 1, 16.9 µM. For the same molecule, the kcat in the assay on dengue virus type 3 was 0.44 min⁻¹; in the assay with dengue virus type 2, 0.17 min⁻¹; in the assay on dengue virus type 4 it was 1.32 min⁻¹; in the assay with dengue virus type 1 it was 1.2 min⁻¹.
On to `NC(=O)[C@H](Cc1ccc(O)c([N+](=O)[O-])c1)NC(=O)[C@H](CS)NC(=O)[C@@H]1CCCN1C(=O)[C@H](CC(=O)O)NC(=O)CNC(=O)c1ccccc1N` (H-[2Abz]GDPC[Tyr(3-NO2)]-NH2), for which the Michaelis-Menten constant (Km) in the assay on dengue virus type 3 worked out at 41.5 µM; in the assay with dengue virus type 2, 13.2 µM; in the assay with dengue virus type 4 it was 11.5 µM; with dengue virus type 1, 31.9 µM. Also, the kcat came out at 0.42 min⁻¹ in the assay on dengue virus type 3, 0.18 min⁻¹ with dengue virus type 2, 1.26 min⁻¹ with dengue virus type 4 and 1.21 min⁻¹ in the assay with dengue virus type 1.
As to `CC(C)C[C@H](NC(=O)[C@@H]1CCCN1C(=O)[C@H](Cc1c[nH]c2ccccc12)NC(=O)[C@H](CO)NC(=O)c1ccccc1N)C(=O)N[C@@H](Cc1ccc(O)c([N+](=O)[O-])c1)C(N)=O` (H-[2Abz]SWPL[Tyr(3-NO2)]-NH2), the Km with dengue virus type 3 was 12 µM; in the assay with dengue virus type 2 it was 5.54 µM; in the assay on dengue virus type 4, 7.18 µM; in the assay on dengue virus type 1, 12.6 µM. For the same molecule, the kcat was determined as 0.89 min⁻¹ with dengue virus type 3, 0.63 min⁻¹ with dengue virus type 2, 4.01 min⁻¹ in the assay on dengue virus type 4 and 1.94 min⁻¹ in the assay with dengue virus type 1.
In the case of `CC(C)[C@H](NC(=O)[C@H](C)NC(=O)[C@H](C)NC(=O)c1ccccc1N)C(=O)N[C@@H](CC(=O)O)C(=O)N[C@@H](Cc1ccc(O)c([N+](=O)[O-])c1)C(N)=O` (H-[2Abz]AAVD[Tyr(3-NO2)]-NH2), the Km with dengue virus type 3 is 21.2 µM; in the assay on dengue virus type 2, 18.3 µM; in the assay on dengue virus type 4, 36.9 µM; with dengue virus type 1, 31.4 µM. Moreover, the kcat in the assay on dengue virus type 3 turned out to be 0.92 min⁻¹; in the assay on dengue virus type 2, 0.75 min⁻¹; with dengue virus type 4 it was 6.81 min⁻¹; with dengue virus type 1, 2.11 min⁻¹.
As to `C[C@H](NC(=O)c1ccccc1N)C(=O)N[C@@H](CC(N)=O)C(=O)NCC(=O)N[C@@H](Cc1cnc[nH]1)C(=O)N[C@@H](Cc1ccc(O)c([N+](=O)[O-])c1)C(N)=O` (H-[2Abz]ANGH[Tyr(3-NO2)]-NH2), the Km is 31.4 µM in the assay on dengue virus type 3, 7.02 µM with dengue virus type 2, 10.8 µM with dengue virus type 4 and 22.3 µM in the assay with dengue virus type 1. The kcat with dengue virus type 3 is 0.61 min⁻¹; with dengue virus type 2, 0.09 min⁻¹; in the assay on dengue virus type 4, 3.57 min⁻¹; in the assay with dengue virus type 1, 1.86 min⁻¹.
As to `C[C@@H](O)[C@H](NC(=O)CNC(=O)c1ccccc1N)C(=O)NCC(=O)N[C@@H](CC(N)=O)C(=O)N[C@@H](Cc1ccc(O)c([N+](=O)[O-])c1)C(N)=O` (H-[2Abz]GTGN[Tyr(3-NO2)]-NH2), the Km in the assay on dengue virus type 3 stood at 20.9 µM; with dengue virus type 2, 3.05 µM; in the assay with dengue virus type 4, 10.7 µM; with dengue virus type 1 it was 22.1 µM. In addition, the kcat with dengue virus type 3 amounted to 0.77 min⁻¹; in the assay on dengue virus type 2, 0.29 min⁻¹; in the assay with dengue virus type 4, 5.13 min⁻¹; with dengue virus type 1, 2.77 min⁻¹.
On to `C[C@H](NC(=O)c1ccccc1N)C(=O)N1CCC[C@H]1C(=O)N[C@@H](CS)C(=O)N[C@@H](CC(N)=O)C(=O)N[C@@H](Cc1ccc(O)c([N+](=O)[O-])c1)C(N)=O` (H-[2Abz]APCN[Tyr(3-NO2)]-NH2), for which the Km with dengue virus type 3 is 3.87 µM; in the assay with dengue virus type 2 it was 5.41 µM; with dengue virus type 4 it was 4.94 µM; in the assay on dengue virus type 1, 11.4 µM. The kcat worked out at 0.67 min⁻¹ in the assay on dengue virus type 3, 0.24 min⁻¹ in the assay with dengue virus type 2, 2.86 min⁻¹ with dengue virus type 4 and 2.38 min⁻¹ with dengue virus type 1.
